Compound activity: PubChem, several laboratories
The list is not random: actives were taken first. Their share in the collection is about 1.2%.
Fh CTSL1 inh: Fasciola hepatica cathepsin L1 inhibitors, primary screen, counter-screen for PFM18AAP inhibitor project, biochemical, QFRET, fluorogenic peptide substrate; recombinant F. hepatica cathepsin L1, Z-Leu-Arg-MCA fluorescence; inhibition, % at 5.96 µM; hit rate 0.49% among 300,000; AID 1906, 2009;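 active = inhibition above the mean of all tested compounds plus 3 SD, set per screening campaign, cut at about 17% in these data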;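 also: 0% = plate median of test compound wells and 100% = 1 µM Z-Phe-Ala-diazomethylketone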
SUMO HTRF inh: inhibitors of in vitro SUMOylation cascade, primary screen, biochemical, HTRF, uHTS | SUMO-conjugating enzyme UBC9 (Homo sapiens), P63279 | HTRF SUMOylation assay, SAE1/SAE2 + UBC9 | inhibition, % at 35 µM | hit rate 0.36% among 290,000 | AID 2006, 2009; in the data active = inhibition above about 50%, passing the limit was not always enough
NSD2 inh: NSD2 histone methyltransferase inhibitors, primary screen, biochemical, AlphaScreen, single concentration, set 2; inhibition, % at 12.5 µM; hit rate 0.54% among 310,000; AID 743445, 2014; Histone-lysine N-methyltransferase NSD2 (Homo sapiens), O96028; NSD2 peptide methylation, 120 min; in the data active = inhibition above about 50%
TDP2 absorb: human TDP2 enzyme inhibitors, primary screen, biochemical, epi absorbance, recombinant enzyme; inhibition, % at 12.8 µM; hit rate 0.34% among 370,000; Tyrosyl-DNA phosphodiesterase 2 (Homo sapiens), O95551; AID 720702, 2013; T5PNP hydrolysis, p-nitrophenol absorbance 415 nm;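 active = inhibition above the mean of all tested compounds plus 3 SD, set per campaign, cut at about 25% in these data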;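 also: 0% = DMSO with enzyme and 100% = buffer with substrate but no TDP2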
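Test system: Human TDP2 enzyme | Reagent: 5 mM T5PNP | Compound dosing: 12.8 µM single point, 1% DMSO | Incubation: Enzyme reaction with compound for 2 h at 37 °C | Technique: p-Nitrophenol epi absorbance | Read-out: % inhibition relative to enzyme-containing and enzyme-free wells | Benchmarks: High control without enzyme, low control DMSO plus TDP2 | Replicates: Singlicate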
An asterisk follows results filed as active; . = not tested or not shown.

SMILES	Fh CTSL1 inh	SUMO HTRF inh	NSD2 inh	TDP2 absorb
CCOC(=O)C(CCCCP(=O)(c1ccccc1)c1ccccc1)(NC(C)=O)C(=O)OCC	0.0	4.3	14.7	7.7
COc1cccc2c(SCC(=O)N/N=C/c3ccc(O)c(O)c3)cc(C)nc12	2.9	35.6	132.0*	-8.6
CCOc1cc(N2CCOCC2)c(OCC)cc1NC(=O)COC(=O)c1cc(C)oc1C	40.8*	3.4	1.7	-1.7
CCN=C1S/C(=C\c2ccc(Sc3ccc(Cl)cc3)o2)C(=O)N1CC	4.3	-3.8	-2.5	-3.1
NC(=O)c1ncn([C@@H]2O[C@H](CNCc3cccc(OC4CCCC4)c3)[C@@H](O)[C@H]2O)n1	.	.	.	-2.5
N#C/C(=C/c1ccc(O)c(O)c1)C(=O)NCc1ccc(Cl)cc1	1.1	-13.2	78.2*	-4.5
CCOc1cc(/C=N/NC(=O)c2ccc(-c3csc(Nc4ccc(C)cc4)n3)cc2)ccc1OCC(=O)O	.	50.0	-4.9	3.0
Cc1cccc(NC(=O)COC(=O)CNC(=O)C2CCCCC2)c1	25.3*	-16.6	32.8	-3.8
CCOC(=O)C(C(=O)OCC)N(C#N)c1nc(SC)nc(N(C)C)n1	85.6*	14.0	4.6	2.1
CC1CCN(S(=O)(=O)c2ccc3c4c2CC(=O)N4CC(C)S3)CC1 (configuration not stated)	31.3*	9.2	0.6	5.2
NC(=S)n1[nH]c(-c2ccc([N+](=O)[O-])cc2)c(N=Nc2ccc(Cl)cc2)c1=O	.	64.0*	7.9	.
CCn1c(=O)c2[nH]c(SC)nc2n(CC)c1=O	.	.	0.2	-6.8
O=C(NC1CCC1)c1ccc(C#Cc2cccc(F)c2)nc1	.	.	.	3.4
CC1(C)CC(=O)N(CC(=O)N2CCN(c3cccc(C(F)(F)F)c3)CC2)c2ccccc2S1(=O)=O	.	.	12.8	4.6
CC1CC(C)CN(CCC(=O)Nc2ccc(Br)cc2)C1 (configuration not stated)	17.6*	16.1	-1.1	7.3
CN(C(=O)[C@H]1O[C@@H](n2cnc(C(N)=O)n2)[C@H](O)[C@@H]1O)c1ccccc1	.	.	.	-1.8
COc1cc(/C=C2\SC(=O)N(c3ccc(Cl)cc3)C2=O)cc([N+](=O)[O-])c1O	.	95.4*	.	10.3
C[C@@H]1O[C@@H](n2c3ccc(Cl)cc3c3ccc4c5cc(Cl)ccc5[nH]c4c32)[C@H](O)[C@H](O)[C@H]1O	.	.	.	-8.7
Cc1ccc(N(CC(=O)N2CCCCCC2)S(C)(=O)=O)c(C)c1	.	.	4.3	3.4
Cc1ccc(C)c(OCC(=O)Nc2nonc2NC(=O)COc2cc(C)ccc2C)c1	-0.8	56.7*	4.9	2.8
Cc1nc2c(ccc3c2ccc2nc(C)sc23)s1	0.4	13.5	3.7	10.8
O=C1c2cccc(O)c2C(=O)c2c(O)cc(CO)cc21	-1.0	.	.	.
O=C(O)/C=C/c1cn(-c2ccccc2)nc1-c1cc2ccccc2o1	4.6	51.0*	-1.2	-1.3
CCCOP(=O)(c1ccc(N(C)C)cc1)C(Nc1ccccc1)c1ccc(C)cc1 (configuration not stated)	20.7*	-13.8	0.7	0.5
COc1ccc(CNC(=O)COC(=O)c2cc(-c3ccco3)nc3ccccc23)cc1	.	56.7*	.	.
SMILES	Fh CTSL1 inh	SUMO HTRF inh	NSD2 inh	TDP2 absorb
COc1ccc(CNS(=O)(=O)/C=C/c2ccc(OC)cc2CNC(=O)OC(C)(C)C)cc1	.	.	.	-19.2
O=C(c1ccco1)N1CCN(C2CC(=O)N(c3ccc(F)c(Cl)c3)C2=O)CC1 (configuration not stated)	2.5	6.4	-3.7	-8.8
COc1ccc(/C=C(/NC(=O)c2ccccc2)C(=O)N/N=C/c2ccncc2)cc1	4.9	3.7	-28.8	-1.3
CCCNC(=O)C1(C)CCN(Cc2cc3ccccc3o2)C1 (configuration not stated)	.	.	-1.4	0.4
Cc1ccc(-c2ccc(/C=C/C(=O)c3ccccc3)o2)cc1	41.5*	43.4	-1.4	-5.3
Cc1ccc(-c2csc(NC(=O)c3ccc([N+](=O)[O-])o3)n2)cc1	16.8*	-2.3	3.4	13.3
CC(=O)NC12CC3CC(C1)CC(C(=O)NCc1ccc(C)cc1)(C3)C2	-3.5	1.5	4.4	7.3
Cc1noc(C)c1COC(=O)c1csc2c1CCC(C)C2 (configuration not stated)	.	.	-2.2	3.0
Nc1c(C(=O)Nc2ccccc2)sc2nc(-c3ccco3)ccc12	2.8	58.5*	1.0	7.7
Cc1oc2c(CN(C)C)c(O)ccc2c(=O)c1-c1cscn1	0.2	32.9	.	37.6*
Cc1ccc(NC(=O)c2sc(N)nc2-c2ccccc2)cc1C	33.6*	8.4	-3.6	-1.6
Cc1ccc(-c2cc(C(=O)NN=Cc3cccc4ccccc34)[nH]n2)cc1C	.	.	-0.1	-5.9
Cc1cc(C)c(S(=O)(=O)/N=C2/C=C(Sc3ncn[nH]3)C(=O)c3ccccc32)cc1C	91.9*	90.4*	.	66.5*
Cc1nc(N/N=C/c2ccc(O)cc2O)cc(N2CCOCC2)n1	-1.3	-25.4	9.7	-5.1
CC(=O)Nc1ccc(C(=O)N2CCCCC2c2cc(C(=O)Nc3cccc(C#N)c3)no2)cc1 (configuration not stated)	.	.	-3.0	-2.9
CCCn1c(C)nc2c(c1=O)c1nc3ccccc3nc1n2CCC1=CCCCC1	2.1	25.6	-3.2	3.6
O=C1Nc2ccc(C(F)(F)F)cc2N2CCCC12 (configuration not stated)	13.2	64.3	.	.
COC(=O)CSc1nnc([C@H](Cc2ccccc2)NC(=O)OC(C)(C)C)o1	4.5	-4.5	0.2	-13.3
CCOC(=O)/C=C(\C)Sc1cc(O)c2ccccc2c1O	.	74.0*	.	58.5*
CC(C)(C)c1nnc(N/N=C/c2ccccc2)n(N)c1=O	2.0	1.1	2.4	2.5
Nc1nnc(SCC(=O)Nc2cccnc2Cl)s1	0.6	.	0.7	12.1
CCN(C(=O)COC(=O)CNC(=O)c1ccc(C)cc1)c1c(N)n(Cc2ccccc2)c(=O)[nH]c1=O	.	.	122.3*	-2.8
COc1ccccc1NC1=C(N2CCCCC2)C(=O)c2ccccc2C1=O	61.9*	39.6	93.2*	.
CCOc1ccc(-n2c(SCC(=O)c3ccc4ccccc4c3)nnc2-c2ccco2)cc1	.	.	-0.9	-2.0
Cc1cc2nc(-c3cccc(NC(=O)c4ccc(Br)o4)c3C)oc2cc1C	18.0*	27.9	-4.9	-2.7
O=[N+]([O-])c1cc(Cl)ccc1N1CCCC1	-0.8	-7.6	0.4	-3.4
COc1ccc2ccccc2c1CN1CCN(c2ncc(Cc3ccccc3)cn2)CC1	.	.	.	-9.5
O=C(Nc1ccc(Br)cc1)c1ccco1	2.6	7.4	-1.2	-8.5
